APJ antagonist: antagonists of human APJ apelin receptor; CHO-K1 APJ beta-arrestin complementation, luminescence; inhibition, % at 20 µM; P35414; 0.32% of 330,000 active;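 active = inhibition above about 40% at 20 µM, limit read from the data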;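 note: cells challenged with 10 nM apelin-13 agonist together with compound; plate controls were apelin-13 plus DMSO wells for no effect and DMSO wells lacking apelin-13 for full effect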
EBI2 antag: EBI2 (human) antagonism. EBI2 beta-arrestin recruitment, luminescence, 7a,25-OHC stimulated. 0.81% of 360,000 active. inhibition, % at 5 µM. P32249; in the data active = inhibition above about 38%;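 note: enzyme fragment complementation signal reports receptor beta-arrestin coupling in cells; 0% = agonist plus DMSO wells and 100% = wells without agonist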
Target sequence (P32249 whole entry, looked up, the tested form may be a part): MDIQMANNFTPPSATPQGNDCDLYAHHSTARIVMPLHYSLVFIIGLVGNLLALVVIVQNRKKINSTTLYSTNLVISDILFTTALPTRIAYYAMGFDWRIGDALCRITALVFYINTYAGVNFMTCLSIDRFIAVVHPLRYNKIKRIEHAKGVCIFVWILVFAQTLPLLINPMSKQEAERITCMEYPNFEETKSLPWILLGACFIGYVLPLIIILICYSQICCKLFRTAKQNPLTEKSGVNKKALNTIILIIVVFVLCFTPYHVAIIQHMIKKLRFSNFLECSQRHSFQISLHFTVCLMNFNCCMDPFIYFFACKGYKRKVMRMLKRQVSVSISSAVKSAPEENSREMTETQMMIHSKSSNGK
CCR6 antagonist: blocks CCL20-driven beta-arrestin recruitment at human CCR6; CHO-K1 CCR6 PathHunter beta-arrestin, luminescence, CCL20-stimulated; inhibition, % at 20 µM; 0.49% of 340,000 active;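 active = compounds whose inhibition of the agonist-driven luminescence signal at 20 µM reaches about 50%, limit read from the data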;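 note: cells stimulated with CCL20 at 14 nM final; plate controls were DMSO with CCL20 for no effect and DMSO without agonist for full effect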
APJ agonist: APJ receptor agonism; AID 2520; P35414; 0.11% of 330,000 active; activation, % at 20 µM; CHO-K1 APJ PathHunter beta-arrestin, luminescence; 0% DMSO wells, 100% apelin;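 active = activation more than six SD over the plate average, tested at 20 µM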;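 note: 0% = DMSO alone and 100% = apelin-13 at 10 nM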
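Incubation: overnight seeding, 90 min compound at 25 °C, 1 h detection; test system: PathHunter CHO-K1 APJ (AGTRL-1) beta-arrestin reporter cells; amount: 1000 cells/well; doses: one dose, 20 µM compound, 1% DMSO; measured by: beta-gal luminescence; measure: agonist-driven arrestin binding to APJ; benchmarks: negative DMSO alone, positive Apelin-13 at 10 nM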
CXCR6 block: CXCR6 (human) receptor inhibition; O00574; CHO-K1 PathHunter CXCR6 beta-arrestin, luminescence; 0.36% of 360,000 active; inhibition, % at 20 µM; in the data active = inhibition above about 34%, passing the limit was not always enough;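 note: antagonist mode with CXCL16 agonist at 10 nM final; 0% = 10 nM CXCL16 with DMSO and 100% = unstimulated wells without agonist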
Target sequence (O00574 whole entry, looked up): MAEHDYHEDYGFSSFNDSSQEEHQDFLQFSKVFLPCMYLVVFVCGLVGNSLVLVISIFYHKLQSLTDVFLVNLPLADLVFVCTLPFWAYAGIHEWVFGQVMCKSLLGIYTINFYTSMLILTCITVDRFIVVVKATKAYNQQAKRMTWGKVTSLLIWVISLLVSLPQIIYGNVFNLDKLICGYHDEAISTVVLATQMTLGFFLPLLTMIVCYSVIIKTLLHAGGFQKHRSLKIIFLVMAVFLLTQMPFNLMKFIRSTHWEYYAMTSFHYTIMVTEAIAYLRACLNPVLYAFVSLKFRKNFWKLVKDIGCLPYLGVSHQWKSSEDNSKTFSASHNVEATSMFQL
EBI2 conf: EBI2 (human) antagonism, single concentration confirmation; EBI2 beta-arrestin luminescence, 7a,25-OHC antagonism; shares compounds with EBI2 antag; inhibition, % at 5 µM; 29% of 2,400 active;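 active = inhibition of at least 50%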
EBI2 agonist: EBI2 agonism counter-screen; shares compounds with EBI2 antag; EBI2-expressing cells, agonist mode, luminescence, 60 min; 0% vehicle, 100% 7α,25-dihydroxycholesterol control; activation, % at 5 µM; 2,400 tested, under 10 active; AID 652000;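 active = activation of at least 50%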
bGal counter: counter-screen for EBI2 antagonists: E. coli beta-galactosidase inhibition. purified beta-galactosidase, luminescent Galacton Star, 15 min. 1% of 2,400 active. shares compounds with EBI2 antag. inhibition, % at 5 µM;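 active = replicate-average signal at least 3 plate SD below neutral wells, shown as high inhibition, flagging enzyme-inhibiting false positives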;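 note: 0% = DMSO wells with enzyme and 100% = wells lacking enzyme; higher means stronger loss of beta-gal luminescence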
The depositor's hits bear a star; / = no result shown. Most compounds without a hit are left out; they make up all but 1.5% or so of the library.

SMILES	APJ antagonist	EBI2 antag	CCR6 antagonist	APJ agonist	CXCR6 block	EBI2 conf	EBI2 agonist	bGal counter
CCC1CCCCN1C(=S)Nc1ccc(OC(F)F)cc1 (stereo unspecified)	-4.4	54.6*	10.1	-2.5	-5.3	-0.4	0.2	2.0
Cc1ccc(S(=O)(=O)N2CCCN(C(=O)c3ccc(-n4nccc4C)cc3)CC2)cc1	11.6	46.8*	0.1	1.2	2.1	18.3	3.5	0.2
COc1ccc(N2CCN(C(=O)c3cc(=O)c4ccc(C)cc4o3)CC2)cc1	9.6	49.7*	-5.5	-1.6	-14.2	49.4	-1.8	-15.7
C#CCOCCOCCOCCNc1nc(N2CCN(C(=O)CCCCCCCCCCNC(=O)Cn3cc(CCCCCN)nn3)CC2)nc(N2CCN(C(=O)CCCCCCCCCCNC(=O)[C@H]([C@@H](C)CC)n3cc(CCCCN=C(N)N)nn3)CC2)n1	22.2	-7.3	-27.2	17.0	39.8	/	/	/
COc1ccccc1N1C(=O)C2CC(C)=C(C)CC2C1=O (stereo unspecified)	17.9	-4.9	2.9	0.0	-5.7	/	/	/
Cc1ccc(CNC(=S)N2CCOCC2)cc1	12.7	-9.7	-2.7	-2.4	-9.9	/	/	/
Cc1cc(C)c2c(=O)n3c(nc2c1)C(Cc1ccccc1)NC(=O)c1cccnc1-3 (stereo unspecified)	/	19.6	/	/	1.9	/	/	/
Cn1ccnc1C(=O)c1cc(SCC(=O)NCc2ccccc2)nc2ccccc12	-14.1	44.1*	4.3	-2.5	-6.3	-6.9	1.1	3.0
N/C(=N\OC(=O)CCCc1ccccc1)c1cccc([N+](=O)[O-])c1	-17.4	2.9	-3.7	13.9	-12.8	/	/	/
CC(Oc1ccc(F)cc1)C(=O)Nc1ccccc1C(=O)N1CCCCC1 (stereo unspecified)	-5.9	3.9	3.6	-3.9	9.9	/	/	/
COc1ccc(CCNC(=O)C23CN(Cc4ccccc4)CC2C(c2ccc([N+](=O)[O-])cc2)=NO3)cc1 (stereo unspecified)	-7.1	60.8*	3.0	0.4	2.6	29.7	-1.6	-12.1
O=C(c1cc2ccccc2o1)N1CCN(c2cccc(Cl)c2)CC1	2.0	54.3*	22.4	-0.2	5.7	57.7*	0.8	1.4
COc1cccc(OCc2nnc(SCC(=O)N3c4ccccc4Sc4ccc(Cl)cc43)o2)c1	-0.2	52.7*	-1.4	-3.1	8.8	28.2	0.2	-1.0
COc1ccc(CCC(=O)N2CCN(S(=O)(=O)c3cccc(Cl)c3)CC2)cc1	12.5	71.9*	11.5	-4.4	-1.9	47.1	-0.4	-17.4
COc1ccc(-c2nc3ccc(C)cn3c2Cc2cccc(Cl)c2)cc1OC	/	32.1	/	/	25.4	/	/	/
O=C1C=C(O)CC(c2ccc(Cl)cc2)C1 (stereo unspecified)	9.4	-12.8	-5.2	-1.0	1.9	/	/	/
O=C(/C=C/c1ccc(OCc2ccccc2)c(OCc2ccccc2)c1)c1cccnc1	-13.9	46.2*	-11.1	2.0	-3.2	30.6	0.4	6.5
OC1CCN(c2c3c(nc4cc(-c5ccc(Cl)cc5)nn24)CCC3)CC1	-5.7	43.9*	-3.1	6.8	9.5	40.2	0.7	1.2
COc1ccc(N=C2C(=Nc3ccc(OC)cc3)N(c3ccc(OC)cc3)C(=S)N2c2ccccc2)cc1	16.8	63.7*	1.7	-4.1	0.3	18.5	0.8	4.3
CCOC(=O)C1CCCN(C(=O)c2cc3ccc(OC)cc3[nH]2)C1 (stereo unspecified)	6.1	1.7	14.4	-1.4	0.8	/	/	/
COc1ccc(S(=O)(=O)Nc2ccccn2)cc1C(=O)Nc1ccccc1	12.5	9.8	10.1	-6.7	4.4	/	/	/
Clc1ccc(/C=C/c2nc3ccccc3[nH]2)c(Cl)c1	-26.6	15.1	-6.7	4.0	-17.6	/	/	/
COc1ccccc1C1CCN(C(=O)c2cnn(-c3ccccc3)c2C)CC1	-0.6	53.7*	5.7	-1.6	3.5	20.3	1.6	7.4
COc1ccc(-c2nc3c(c(=O)[nH]c(=O)n3Cc3ccccc3)n2Cc2ccccc2)cc1	-2.2	45.4*	8.1	-3.9	3.3	9.7	2.2	-7.0
Cc1nc(C)c(-c2csc(Nc3ccc(F)cc3)n2)s1	-1.3	46.0*	15.5	2.7	2.8	51.8*	3.1	3.0
SMILES	APJ antagonist	EBI2 antag	CCR6 antagonist	APJ agonist	CXCR6 block	EBI2 conf	EBI2 agonist	bGal counter
C/C(=N\NC(=O)C(O)c1ccccc1)c1cccnc1 (stereo unspecified)	-2.4	-7.3	-0.8	-2.3	1.7	/	/	/
O=C(Nc1cnn(C23CC4CC(CC(C4)C2)C3)c1)c1cc(-c2ccccc2)on1	-29.8	63.4*	18.7	0.1	2.3	36.7	0.8	5.2
COc1ccc(CN2CCNC(=O)C2CC(=O)N(C)C2CCOCC2)cc1OC (stereo unspecified)	/	5.4	/	/	-5.6	/	/	/
CCOc1ccc(C(=O)/C=C/c2ccc(SC)cc2)cc1	-4.4	60.8*	11.0	-2.8	-1.0	50.4*	-0.4	6.7
CC(C)c1nnc(NC(=O)c2nc(S(=O)(=O)Cc3ccccc3F)ncc2Cl)s1	-3.7	/	-5.3	-0.5	/	/	/	/
CC(=O)Nc1ccc(Nc2cc(C)nc3c(-c4ccc(Cl)cc4)c(C)nn23)cc1	17.2	45.7*	0.4	-3.3	-0.6	43.8	0.8	-4.1
CS(=O)(=O)c1ccccc1C(=O)Nc1cccc2ncccc12	3.3	-6.5	-11.3	-1.9	-12.8	/	/	/
CS(=O)(=O)N(CC(=O)Nc1ccccc1C(=O)N1CCOCC1)c1cccc(F)c1	10.4	8.2	2.1	-2.6	-2.9	/	/	/
Cc1ccc(S(=O)(=O)N2CCN(Cc3nc4ccccc4[nH]3)CC2)cc1C	20.9	1.2	-12.6	-1.6	4.2	/	/	/
O=C(Nc1ccc2c(c1)OCCO2)C(c1cc2ccccc2o1)N1CCN(C/C=C/c2ccccc2)CC1 (stereo unspecified)	/	38.9*	/	/	-3.1	6.7	-1.8	-6.3
COc1cccc(Nc2nc(-c3sc(C)nc3C)cs2)c1	-6.7	47.9*	-12.9	-2.2	-3.1	58.8*	0.9	4.1
COCCOC(=O)c1c(N)n(CCCN2CCOCC2)c2nc3ccccc3nc12	-5.8	-5.7	5.1	-5.2	7.9	/	/	/
Cc1ccc(C2=CC(=O)C[C@H](c3ccc4c(c3)OCO4)C2)cc1	1.9	48.5*	17.6	-1.2	4.0	37.5	0.6	10.1
Cc1ccsc1/C=N/NC(=O)CNC(=O)c1ccc(S(=O)(=O)N(C)C)cc1	13.9	8.2	16.1	-1.4	-0.5	/	/	/
O=C(O)c1ccccc1C(=O)c1ccc2c(c1)CCC2	-2.5	-6.5	13.4	-1.7	3.4	/	/	/
COc1cccc(COCC(O)CN2CCC(C(N)=O)CC2)c1 (stereo unspecified)	9.8	2.3	13.6	1.5	5.3	/	/	/

Screening results deposited in PubChem BioAssay by Sanford-Burnham Center for Chemical Genomics.
